Measured values from different studies.
Each line is one published result; the experiments were not run side by side.
Target: Ephrin type-A receptor 2 (EPHA2, Homo sapiens, UniProt P29317)

| Structure (SMILES) | test | setting | endpoint | result |
| --- | --- | --- | --- | --- |
| CC1=C(C#N)[C@@H](c2ccc3[nH]nc(C)c3c2)C(C#N)=C(c2ccc(Cl)cc2)N1 | cell-free assay, competition with immobilised ligand | 1 µM | remaining binding | 100% |
| C#Cc1cccc(Nc2ncnc3cc(OCCOC)c(OCCOC)cc23)c1 | cell-free assay | 0.5 µM | remaining signal | 91.3% |
| COc1ccc2c(O[C@@H]3C[C@H]4C(=O)N[C@]5(C(=O)O)CC5/C=C\CCCCC[C@H](NC(=O)OC5CCCC5)C(=O)N4C3)cc(-c3csc(NC(=O)C(C)C)n3)nc2c1C (stereo partly drawn) | cell-free assay, competition with immobilised ligand | 1 µM | remaining binding | 80% |
| Cc1ccc(Nc2nccc(N(C)c3ccc4c(C)n(C)nc4c3)n2)cc1S(N)(=O)=O | enzyme activity, inhibitor | 0.3 µM | inhibition | -2% |
| Cc1nccc(COC(=O)N2C[C@@H]3[C@@H](CNC(=O)c4ccc5[nH]nnc5c4)[C@@H]3C2)n1 | cell-free assay, competition with immobilised ligand | 1 µM | remaining binding | 92% |
| FC(F)c1nc2ccccc2n1-c1nc(N2CCOCC2)nc(N2CCOCC2)n1 | enzyme activity, inhibitor | 10 µM | remaining activity | 106% |
| COc1cc(Nc2cnc(C#N)c(O[C@H](C)CN(C)C)n2)ncc1-c1cnn(C)c1 | enzyme activity, inhibitor, radiometric | 10 µM | remaining activity | 24% |
| CCCS(=O)(=O)Nc1ccc(F)c(C(=O)c2c[nH]c3ncc(-c4ccc(Cl)cc4)cc23)c1F | enzyme activity, inhibitor | 1 µM | inhibition | < 10% |
| O=C1Nc2ccc(Cl)cc2C1=Cc1cc(Cl)c(O)c(Cl)c1 | cell-free assay | 0.5 µM | remaining signal | 95% |
| Cc1ccc(C(=O)NCc2ccsc2)cc1C#Cc1cn(C(C)C)c2ncnc(N)c12 | enzyme activity, inhibitor | 1 µM | activity vs control | 2% |
| Nc1nc(Nc2ccccc2)sc1C(=O)c1c(F)cccc1F | enzyme activity, inhibitor | 10 µM | remaining activity | 71% |
| CNC(=O)c1cc2c(Oc3ccc(NC(=O)C4(C(=O)Nc5ccc(F)cc5)CC4)cc3)ccnc2cc1OC | enzyme activity, inhibitor, radiometric | 1 µM | inhibition | 96% |
| Cc1ccc(C(=O)Nc2ccc(CN3CCN(C)CC3)c(C(F)(F)F)c2)cc1C#Cc1cnc2cccnn12 | cell-free assay | 23.5 nM | remaining signal | 8.9% |
| O=C(N1CCS(=O)(=O)CC1)N1C[C@H](c2ccc(OC(F)(F)F)cc2)C[C@H](c2nc(C3CC3)no2)C1 | cell-free assay, competition with immobilised ligand | 1 µM | remaining binding | 100% |
| CNC(=O)c1cc(Oc2ccc(NC(=O)Nc3ccc(Cl)c(C(F)(F)F)c3)cc2)ccn1 | enzyme activity, inhibitor | 0.3 µM | inhibition | 23% |
| CC(C)(C)c1nc2c(s1)c1nc(N)ncc1c1ccc(NS(=O)(=O)c3c(F)cccc3F)c(F)c12 | enzyme activity, inhibitor, radiometric | 1 µM | remaining activity | 109% |
| COc1cc(Cl)c(C(=O)N[C@@H](CN[C@H]2CC[C@@H](N)CC2)Cc2ccc(C#N)cc2)cc1-c1ccc(CN[C@H](C)c2ccc(C)cc2)o1 | enzyme activity, inhibitor | 1 µM | remaining activity | 93% |
| O=C1NC(=O)c2cc(Nc3ccc(F)cc3)c(Nc3ccc(F)cc3)cc21 | cell-free assay | 0.5 µM | remaining signal | 94.3% |
| Nc1nc(NC2CCCCC2)sc1C(=O)c1ccccc1 | enzyme activity, inhibitor | 10 µM | remaining activity | 110% |
| CN(c1ccnc(CNc2nc(Nc3ccc4c(c3)CC(=O)N4)ncc2C(F)(F)F)n1)S(C)(=O)=O | cell-free assay, competition with immobilised ligand | 1 µM | remaining binding | 80% |
| O=C(Nc1cnn(-c2csc(C(=O)NC3COC3)c2)c1)Nc1c(F)cccc1Cl | enzyme activity, inhibitor | 5 µM | remaining activity | 97.9% |
| O=C(CSc1nc2nccnc2c(=O)n1CCc1ccccc1)Nc1nccs1 | enzyme activity, inhibitor | 10 µM | inhibition | 8% |
| C[C@@H]1CN(c2cc(-c3nn(C)c4ccc(OC5(C)CC5)cc34)ncn2)C[C@H](C)O1 | cell-free assay, competition with immobilised ligand | 1 µM | remaining binding | 100% |
| Cc1cc(NC(=O)c2cccc3cc(-c4cccc5[nH]nc(N)c45)ccc23)ccc1F | enzyme activity, inhibitor | 0.1 µM | activity vs control | 103% |
| CCN(CC)CCNC(=O)c1c(C)[nH]c(/C=C2\C(=O)Nc3ccc(F)cc32)c1C | enzyme activity, inhibitor | 10 µM | inhibition | 52% |
| CN(c1ncccc1CNc1nc(Nc2ccc3c(c2)CC(=O)N3)ncc1C(F)(F)F)S(C)(=O)=O | enzyme activity, inhibitor | 1 µM | inhibition | 29.7% |
| COc1ccc2c(c1)O[C@@H](c1ccc(OC)c(OC)c1)C[C@H]2NC(=O)C1(c2ccc3c(c2)OC(F)(F)O3)CC1 | cell-free assay, competition with immobilised ligand | 1 µM | remaining binding | 95% |
| COc1cc2ncnc(Nc3ccc(Oc4ccccc4)c(C)c3C)c2cc1OC | enzyme activity, inhibitor | 1 µM | inhibition | 2% |
| CNCc1ccccc1-c1csc([C@H](C)Nc2nc(C)nc3cc(OC)c(OC)cc23)c1 | cell-free assay, competition with immobilised ligand | 1 µM | remaining binding | 80% |
| Cc1ccc(NC(=O)c2ccc(C)c(C(F)(F)F)c2)cc1C#Cc1nn(C2CCC(O)CC2)c2ncnc(N)c12 (stereo not drawn) | cell-free assay | 10 µM | remaining signal | -3% |
